ChEMBL document CHEMBL3525987, “Assessment of exposure of metabolites in preclinical species and humans at steady state from the single-dose radiolabeled absorption, distribution, metabolism, and excretion studies: a case study” (Drug Metab Dispos, 2012)

Experiments:
Rattus norvegicus [1] = experiment: AUC(0 to infinity) as total radioactivity in female Sprague-Dawley rat plasma at 10 mg/kg, po administered as single dose via gavage […]; format: ADME, organism-based; set-up: time infinity, dose 10 mg/kg, dosed compound name [14C]lixivaptan, route oral; conditions: in vivo
How it was run: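 Jugular-cannulated Sprague-Dawley rats (5/gender) were fasted 18 h and gavaged once with 10 mg/kg [14C]lixivaptan suspended in water/pluronic F68. K2EDTA blood was taken at 0.25–168 h, with donor blood replaced from 1 h on. Total radioactivity was read by LSC (ng-equiv/ml) and parent by validated LC-MS/MS. Noncompartmental Cmax, log-linear kel and trapezoidal AUC followed.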

Rattus norvegicus [2] = experiment: Drug recovery in cage wash/debris of male Sprague-Dawley rat at 10 mg/kg, po administered as single dose via gavage measured after 168 hrs by liquid scintillation counting; format: ADME, organism-based; set-up: dose 10 mg/kg, dosed compound name [14C]lixivaptan, route oral; conditions: in vivo
How it was run: (§1)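 Intact SD rats (3/gender) dosed by gavage with [14C]drug 10 mg/kg (10 ml/kg, pluronic F68/water), housed in metabolism cages; urine and feces at 0-8, 8-24 h, then every 24 h to 7 days. Urine counted by LSC; feces homogenized 20% w/w in water, combusted, trapped CO2 counted; cage wash/debris included; % of dose.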

Rattus norvegicus [3] = experiment: Total Drug recovery in female Sprague-Dawley rat at 10 mg/kg, po administered as single dose via gavage measured after 168 hrs by liquid scintillation counting; format: ADME, organism-based; set-up: dose 10 mg/kg, dosed compound name [14C]lixivaptan, route oral; conditions: in vivo; how it was run: as §1
Rattus norvegicus [4] = experiment: Total drug recovery in bile duct-cannulated male Sprague-Dawley rat at 10 mg/kg, po administered as single dose via gavage measured from 0 to 48 hrs by liquid scintillation counting; format: ADME, organism-based; set-up: dose 10 mg/kg, dosed compound name [14C]lixivaptan, route oral; conditions: in vivo
How it was run: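 Male BDC rats (n=5) given oral [14C]drug as a suspension in deionized water with pluronic F68 (10 ml/kg). Drinking water supplemented with bile salts, NaCl and KCl. Bile collected on wet ice at 0-4, 4-8, 8-24 and 24-48 h. Duplicate aliquots counted by LSC; recovery expressed as % of dose in bile.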

[5] = Drug recovery in bile of bile duct-cannulated female Sprague-Dawley rat at 10 mg/kg, po administered as single dose via gavage measured 0 to 48 hrs by liquid scintillation counting; format: ADME, organism-based; set-up: dose 10 mg/kg, dosed compound name [14C]lixivaptan, route oral; conditions: in vivo
How it was run: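 Bile-duct cannulated SD rats (n=5) got single gavage of [14C]drug 10 mg/kg as pluronic F68/water suspension. Bile collected on wet ice at 0-4, 4-8, 8-24, 24-48 h; drinking water supplemented with bile salts and electrolytes. Duplicate aliquots counted by liquid scintillation; expressed as % of dose.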

[6] = Drug recovery in urine of male beagle dog at 10 mg/kg, po administered as single dose via gavage measured after 168 hrs by liquid scintillation counting; format: ADME, organism-based, Canis lupus familiaris; set-up: dose 10 mg/kg, dosed compound name [14C]lixivaptan, route oral; conditions: in vivo
How it was run: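 Four male beagles got 10 mg/kg (2 ml/kg) [14C]drug suspension (5.0 mg/ml, pluronic F68/water, 1.04 µCi/mg) by gavage. Urine and feces collected over dry ice at 0-8, 8-24 h, then every 24 h to 7 days; urine by LSC, fecal homogenates combusted then LSC; cage wash/debris included; % of dose.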

Homo sapiens [7] = experiment: AUC(0 to t) as total radioactivity in human plasma at 100 mg, po administered as single dose by LC-MS/MS analysis; format: ADME, organism-based; set-up: dosed compound name [14C]lixivaptan; conditions: in vivo
How it was run: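 Fasted healthy males took one oral 100 mg (200 µCi) [14C]lixivaptan dose. Plasma was drawn from predose to 144 h. Total radioactivity was measured by LSC and converted to ng-equiv/ml via the dose specific activity; lixivaptan by validated LC-MS/MS. Noncompartmental analysis: Cmax observed; kel by log-linear regression; AUC0-t by linear trapezoid; extrapolation as Cest/kel.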

Rattus norvegicus [8] = experiment: Tmax as total radioactivity in male Sprague-Dawley rat plasma at 10 mg/kg, po administered as single dose via gavage by LC-MS/MS analysis; format: ADME, organism-based; set-up: dose 10 mg/kg, dosed compound name [14C]lixivaptan, route oral; conditions: in vivo
How it was run: (§2)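 Jugular-vein cannulated SD rats (5/gender) given gavage [14C]drug 10 mg/kg in pluronic F68/water; K2EDTA blood 0.25-168 h with donor blood replacement. Parent by validated LC-MS/MS, radioactivity by LSC; Tmax observed; t1/2 = 0.693/kel by terminal log-linear regression.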

Rattus norvegicus [9] = experiment: Half life as total radioactivity in male Sprague-Dawley rat plasma at 10 mg/kg, po administered as single dose via gavage by LC-MS/MS analysis; format: ADME, organism-based; set-up: dose 10 mg/kg, dosed compound name [14C]lixivaptan, route oral; conditions: in vivo; how it was run: as §2
Rattus norvegicus [10] = experiment: Half life as total radioactivity in female Sprague-Dawley rat plasma at 10 mg/kg, po administered as single dose via gavage by LC-MS/MS analysis; format: ADME, organism-based; set-up: dose 10 mg/kg, dosed compound name [14C]lixivaptan, route oral; conditions: in vivo; how it was run: as §2
Canis familiaris [11] = experiment: Half life as total radioactivity in male beagle dog plasma at 10 mg/kg, po administered as single dose by LC-MS/MS analysis; format: ADME, organism-based, Canis lupus familiaris; set-up: dose 10 mg/kg, dosed compound name [14C]lixivaptan, route oral; conditions: in vivo
How it was run: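 Male beagles given 10 mg/kg [14C]drug oral suspension; jugular K2EDTA blood at 0.25-168 h. Parent by validated LC-MS/MS, total radioactivity by LSC; Tmax observed; t1/2 = 0.693/kel from terminal log-linear regression.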

Canis familiaris [12] = experiment: AUC(0 to t) as total radioactivity in male beagle dog plasma at 10 mg/kg, po administered as single dose by LC-MS/MS analysis; format: ADME, organism-based, Canis lupus familiaris; set-up: dose 10 mg/kg, dosed compound name [14C]lixivaptan, route oral; conditions: in vivo
How it was run: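 Four male beagles were fasted 18 h and gavaged once with 10 mg/kg (2 ml/kg) [14C]lixivaptan as a 5.0 mg/ml water/pluronic F68 suspension. Jugular K2EDTA blood was sampled from 0.25 to 168 h. Plasma total radioactivity was counted by LSC as ng-equiv/ml and lixivaptan by validated LC-MS/MS. Noncompartmental Cmax, t1/2 and trapezoidal AUC were derived.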

[13] = Retention time of the compound by HPLC analysis; format: physicochemical; set-up: dosed compound name [14C]lixivaptan
Homo sapiens [14] = experiment: Drug level in human plasma at 100 mg, po administered as single dose measured after 0.5 hrs by liquid scintillation counting; format: ADME, organism-based; set-up: dosed compound name [14C]lixivaptan; conditions: in vivo
How it was run: (§3)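 Healthy male volunteers fasted ≥10 h, given single oral 100 mg (200 µCi) [14C]drug as two 50-mg capsules with 250 ml water. Plasma (from ~50 ml blood) at 0.5, 2, 4, 8, 12, 24, 36 h, profiled per subject. Acetonitrile extraction, C18 radio-HPLC with 0.2% formic acid acetonitrile/water gradient, on-line radioactivity detection as % plasma radioactivity; ng-equiv/ml from % × total radioactivity.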

Homo sapiens [15] = experiment: Drug level in human plasma at 100 mg, po administered as single dose measured after 8 hrs by liquid scintillation counting; format: ADME, organism-based; set-up: dosed compound name [14C]lixivaptan; conditions: in vivo; how it was run: as §3
Homo sapiens [16] = experiment: Drug level in human plasma at 100 mg, po administered as single dose measured after 24 hrs by liquid scintillation counting; format: ADME, organism-based; set-up: dosed compound name [14C]lixivaptan; conditions: in vivo; how it was run: as §3
Rattus norvegicus [17] = experiment: Drug level in female Sprague-Dawley rat plasma at 10 mg/kg, po administered as single dose via gavage measured after 8 hrs by liquid scintillation counting; format: ADME, organism-based; set-up: dose 10 mg/kg, dosed compound name [14C]lixivaptan, route oral; conditions: in vivo
How it was run: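 Sprague-Dawley rats (9/gender) were fasted 18 h and gavaged once with [14C]lixivaptan at 10 mg/kg (10 ml/kg), about 29.8 µCi/mg, suspended in deionized water with pluronic F68. Plasma came by cardiac puncture under isoflurane at 1, 8 and 24 h (3/gender/time) and was extracted twice with 2 volumes of acetonitrile. C18 radio-HPLC with a flow scintillation detector gave percent of plasma radioactivity per peak.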

Canis familiaris [18] = experiment: Drug level in beagle dog plasma at 10 mg/kg, po administered as single dose measured after 8 hrs by liquid scintillation counting; format: ADME, organism-based, Canis lupus familiaris; set-up: dose 10 mg/kg, dosed compound name [14C]lixivaptan, route oral; conditions: in vivo
How it was run: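 Four male beagles fasted 18 h were gavaged once with [14C]lixivaptan at 10 mg/kg (2 ml/kg). The 5.0 mg/ml suspension was in deionized water with pluronic F68 (1.04 µCi/mg). Jugular K2EDTA plasma was taken at 2, 8 and 24 h and extracted twice with 2 volumes of acetonitrile. Profiling used C18 radio-HPLC (ammonium formate/acetonitrile gradient) with on-line flow scintillation detection. Each peak is reported as percent of plasma radioactivity.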

AUC (Rattus norvegicus [1]): 37200 ng.Eq.hr/ml
Radiolabel recovery (Rattus norvegicus [2]): 2.2%
Radiolabel recovery (Rattus norvegicus [3]): 103%
Radiolabel recovery (Rattus norvegicus [4]): 65.4%
Radiolabel recovery [5]: 70.5%
Radiolabel recovery [6]: 7.95%
AUCt (Homo sapiens [7]): 24700 ng.Eq.hr/ml
Tmax (Rattus norvegicus [8]): 3.2 h
t1/2 (Rattus norvegicus [9]): 36.6 h
t1/2 (Rattus norvegicus [10]): 33.6 h
t1/2 (Canis familiaris [11]): 69.7 h
AUCt (Canis familiaris [12]): 82800 ng.Eq.hr/ml
Retention_time [13]: 34.3 min
Compound recovery (Homo sapiens [14]): 43.5%
Compound recovery (Homo sapiens [15]): 6.7%
Compound recovery (Homo sapiens [16]): 5.5%
Compound recovery (Rattus norvegicus [17]): 12.2%
Compound recovery (Canis familiaris [18]): 14.9%
SMILES: Cc1ccc(F)cc1[14C](=O)Nc1ccc(C(=O)N2Cc3cccn3Cc3ccccc32)c(Cl)c1
